Laboratory results: ChEMBL document CHEMBL4052820, “RNA G-Quadruplexes in Kirsten Ras (KRAS) Oncogene as Targets for Small Molecules Inhibiting Translation” (J Med Chem, 2017)
Active and inactive are the calls of the source. The rule behind the calls is not given here.

What was measured:
PANC-1 [1] = test: Induction of apoptosis in human PANC1 cells assessed as activation of caspase-3/7 at 0.8 to 1.6 uM; assay type: functional, cell-based
How it was run: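 Caspase-3/7 activity in treated Panc-1 cells was read with a homogeneous fluorogenic caspase-3/7 kit per the manufacturer.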

PANC-1 [2] = test: Downregulation of KRAS mRNA expression in human PANC1 cells at 1.6 uM after 6 to 24 hrs by qRT-PCR method relative to control; assay type: functional
How it was run: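 Panc-1 cells were seeded at 18 × 10^3/well and treated the next day. Total RNA was extracted 6 and 24 h later. cDNA was made with oligo-dT plus random hexamers and M-MLV reverse transcriptase (1 h, 37 °C). Multiplex probe qPCR measured KRAS against HPRT and β2-microglobulin (50 cycles: 10 s 95 °C, 60 s 58 °C).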

Homo sapiens [3] = organism: Homo sapiens; test: Stabilization of human KRAS utr-z G-quadruplex RNA assessed as change in melting temperature at 1 to 4 ligand to RNA ratio after 1 hr by UV-visible spectrophotometer
How it was run: (§1)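 UV-melting curves of the G4 RNA were recorded at 260 and 296 nm in a 0.5 cm cuvette, in 50 mM Tris-HCl pH 7.4, 100 mM KCl. Ligand was tested at ligand/G4 ratio r = 1, 2 and 4. ΔTM is the TM increase over RNA alone.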

PANC-1 [4] = test: Induction of apoptosis in human PANC1 cells at 1.6 uM after 72 hrs by annexin V/propidium iodide staining-based flow cytometric method (reference value: 1.2%); assay type: functional
How it was run: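 Panc-1 cells were exposed to 1.6 μM compound for 72 h, stained with FITC-annexin V and propidium iodide, and apoptotic cells counted by flow cytometry.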

[5] = Binding affinity to human KRAS utr-4 G-quadruplex RNA by fluorescence titration method
[6] = Binding affinity to WC RNA hairpin (unknown origin) by fluorescence titration method
[7] = Selectivity ratio of Kd for WC RNA hairpin (unknown origin) to Kd for human KRAS utr-z G-quadruplex RNA
[8] = Selectivity ratio of Kd for WC RNA hairpin (unknown origin) to Kd for human KRAS utr-1 G-quadruplex RNA
[9] = Selectivity ratio of Kd for WC RNA hairpin (unknown origin) to Kd for human KRAS utr-4 G-quadruplex RNA
Homo sapiens [10] = organism: Homo sapiens; test: Stabilization of human KRAS 5'-UTR G-quadruplex RNA in human PANC1 cells assessed as inhibition of translation by measuring levels of KRAS protein at 1.6 uM after 48 hrs by Western blot method relative to control; assay type: cell-based; set-up: scale not given: the % may be the effect or the level left
How it was run: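 Panc-1 lysates (15 μg protein) were run on 12% SDS-PAGE and transferred to nitrocellulose. Membranes were blocked with 5% BSA in PBS-0.05% Tween and probed overnight at 4 °C with rabbit polyclonal anti-KRAS (1:250) and mouse anti-actin. HRP-conjugated secondaries were applied for 1 h, with chemiluminescent detection.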

Homo sapiens [11] = organism: Homo sapiens; test: Stabilization of human KRAS utr-c G-quadruplex RNA assessed as change in melting temperature at 1 to 4 ligand to RNA ratio after 1 hr by UV-visible spectrophotometer; how it was run: as §1
PANC-1 [12] = test: Inhibition of metabolic activity in human PANC1 cells after 72 hrs by resazurin assay; assay type: functional, cell-based; conditions: PANC-1, 72 h
How it was run: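 Panc-1 cells were seeded at 10 × 10^3/well, treated after 1 day, incubated 72 h, then assayed with resazurin for metabolic activity. IC50 was reported.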

Homo sapiens [13] = organism: Homo sapiens; test: Stabilization of human KRAS 5'-UTR G-quadruplex RNA transfected in human PANC1 cells assessed as inhibition of translation at 0.3 to 1.6 uM preincubated for 6 hrs followed by transfection measured after 48 hrs by dual-glo luciferase reporter gene assay; assay type: cell-based
How it was run: (§2)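 Panc-1 cells (20 × 10^3) were treated the next day for 6 h. They were then transfected with jet-PEI using 10 ng Renilla reporter under the KRAS promoter including the 5′-UTR, plus 200 ng Firefly plasmid under a G4-mutated HRAS promoter. Dual-Glo luminescence was read 48 h later. Renilla/Firefly is given as T/C × 100 against untreated cells.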

[14] = Binding affinity to human KRAS promoter G-quadruplex DNA by fluorescence titration method
[15] = Binding affinity to human KRAS utr-1 G-quadruplex RNA by fluorescence titration method
How it was run: (§3)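 KD was obtained from fluorescence titrations of ligand with G4 RNA in 50 mM Tris-HCl, pH 7.4, 100 mM KCl.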

[16] = Drug uptake in human PANC1 cells at 3 uM after 4 hrs by flow cytometric method; assay type: ADME, cell-based; conditions: panc-1, 4 h
How it was run: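 Panc-1 cells were seeded at 5 × 10^4/well and exposed the next day to 3 μM compound for 4 h. Cells were trypsinized, resuspended in PBS and analysed at once by flow cytometry (488 nm excitation, FL3 680 nm, log scale), at least 10^4 cells per sample, gated on FSC/SSC.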

[17] = Binding affinity to human KRAS utr-z G-quadruplex RNA by fluorescence titration method; how it was run: as §3
Homo sapiens [18] = organism: Homo sapiens; test: Stabilization of human KRAS utr-1 G-quadruplex RNA assessed as change in melting temperature at 1 to 4 ligand to RNA ratio after 1 hr by UV-visible spectrophotometer; how it was run: as §1
PANC-1 [19] = test: Inhibition of colony formation in human PANC1 cells at 0.25 to 0.5 uM after 18 days by methylene blue assay relative to control; assay type: functional
How it was run: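 Panc-1 cells were plated in 60 mm dishes with compound. After 18 days they were fixed and stained 10 min with 2.5% methylene blue in 50% ethanol. Colonies of more than 50 cells were counted.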

Homo sapiens [20] = organism: Homo sapiens; test: Stabilization of human KRAS utr-1 G-quadruplex RNA assessed as change in melting temperature at 4 ligand to RNA ratio after 1 hr in presence of 5 or 10 fold excess 21 mer RNA duplex by UV-visible spectrophotometer
How it was run: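 The utr-1 G4 RNA was UV-melted with ligand at ligand/G4 ratio r = 4, with a 5- or 10-fold excess of 21-mer RNA duplex added to test quadruplex-over-duplex competition.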

Cytomegalovirus = test: Stabilization of CMV promoter lacking KRAS 5'-UTR G-quadruplex RNA transfected in human PANC1 cells assessed as inhibition of translation at 0.15 to 0.6 uM preincubated for 6 hrs followed by transfection measured after 48 hrs by dual-glo luciferase reporter gene assay; assay type: cell-based
How it was run: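 Renilla reporter pRL-CMV lacks the KRAS 5′-UTR. Panc-1 cells were pretreated 6 h, then cotransfected (10 ng) with 200 ng Firefly plasmid under a G4-mutated HRAS promoter. Dual-Glo was read after 48 h, expressed as Renilla/Firefly T/C × 100 versus untreated cells.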

Homo sapiens [21] = organism: Homo sapiens; test: Stabilization of human KRAS 5'-UTR G-quadruplex RNA transfected in human PANC1 cells assessed as inhibition of translation at 0.07 to 0.33 uM preincubated for 6 hrs followed by transfection measured after 48 hrs by dual-glo luciferase reporter gene assay; assay type: cell-based; how it was run: as §2
[22] = Drug uptake in cytoplasm of human PANC1 at 3 uM after 4 hrs by Syto-14 fluorescent dye-based confocal microscopic method; assay type: ADME
Homo sapiens [23] = organism: Homo sapiens; test: Stabilization of human KRAS 5'-UTR G-quadruplex RNA at 3'-end of CMV promoter transfected in human PANC1 cells assessed as inhibition of translation preincubated for 6 hrs followed by transfection measured after 48 hrs by dual-glo luciferase reporter gene assay; assay type: cell-based
How it was run: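 Renilla reporter pRL-CMV-UTR carries the 192-nt KRAS 5′-UTR inserted downstream of the CMV promoter. Panc-1 cells were pretreated 6 h (0–1.6 μM), then cotransfected (10 ng) with 200 ng Firefly plasmid under a G4-mutated HRAS promoter. Dual-Glo was read after 48 h, expressed as Renilla/Firefly T/C × 100.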

Row | Structure (SMILES) | Activity (PANC-1 [1]) | Activity (PANC-1 [2]) | ΔTm (Homo sapiens [3]) | Activity (PANC-1 [4]) | Kd [5] | Kd [6] | Selectivity ratio [7] | Selectivity ratio [8] | Selectivity ratio [9] | Activity (Homo sapiens [10]) | ΔTm (Homo sapiens [11]) | IC50 (PANC-1 [12]) | inhibition (Homo sapiens [13]) | Kd [14] | Kd [15] | Drug uptake [16] | Kd [17] | ΔTm (Homo sapiens [18]) | Drug uptake [22] | also measured
1 | N=C(N)NCCNc1c2c(c(NCCNC(=N)N)c3sccc13)C(=O)c1ccccc1C2=O | inactive | inactive | – | – | – | – | – | – | – | – | – | – | – | – | – | – | – | – | – | –
2 | NCCNc1c2c(c(NCCN)c3sccc13)C(=O)c1ccccc1C2=O | Active | inactive | < 20 °C | 20.6% | 83 nM | 482 nM | 2 to 6 | 2 to 6 | 2 to 6 | < 10% | < 20 °C | 900 nM | Dose-dependent effect | 278 nM | 91 nM | Active | 294 nM | < 20 °C | – | –
3 | NCCNc1c2c(c(NCCN)c3occc13)C(=O)c1ccccc1C2=O | Active | 50% | < 32 °C | 32.5% | 96 nM | 514 nM | 2 to 6 | 2 to 6 | 2 to 6 | < 10% | < 32 °C | 260 nM | Dose-dependent effect | 626 nM | 75 nM | Active | 251 nM | < 32 °C | Active | inhibition (INH) (PANC-1 [19]): 80%; Activity (Homo sapiens [20]): Active; inhibition (Cytomegalovirus): inactive; inhibition (Homo sapiens [21]): Dose-dependent effect; inhibition (Homo sapiens [23]): Dose-dependent effect
4 | N=C(N)NCCNc1c2c(c(NCCNC(=N)N)c3occc13)C(=O)c1ccccc1C2=O | inactive | inactive | – | – | – | – | – | – | – | – | – | – | – | – | – | – | – | – | Active | –
